Source: the EternaBench riboswitch data

Test system: MS2 coat protein
Experiment: apparent Kd, MS2 coat protein; higher = weaker binding; RNA-MaP array; FMN 200 µM where present
How it was run: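 Each design was made on Illumina sequencing-chip clusters by stalled E. coli RNA polymerase and titrated with SNAP-549-labelled MS2 coat protein from 0.7 or 1.5 nM, doubling to 3 µM, in the absence and then the presence of constant ligand. The buffer was 100 mM Tris-HCl pH 7.5, 80 mM KCl, 4 mM MgCl2, BSA, DTT, yeast tRNA and Tween-20. The apparent Kd is the median of filtered per-cluster fits of binding curves, with green signal normalised to red-channel RNA signal and control-cluster median Fmax.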

[1] = designed as: OFF switch for flavin mononucleotide, no ligand
[2] = ligand present: flavin mononucleotide, designed as: OFF switch for flavin mononucleotide
[3] = designed as: ON switch for flavin mononucleotide, no ligand
[4] = ligand present: flavin mononucleotide, designed as: ON switch for flavin mononucleotide

Sequence | apparent Kd [1] [nM] | apparent Kd [2] [nM] | apparent Kd [3] [nM] | apparent Kd [4] [nM]
CGUACUCAAAGAGUACCAAUACGAACAUGAGGAUCACCCAUGUAGGAUAUGCUACUCAAAGAGUAGCAGAAGGACAUGUGCCUA | 19.3 | 73.2 | – | –
CGUAUUAAACAAGGAUAUCAUUUGUGUACAAGUUUUACAUGAGGAUCACCCAUGUUAAAUGGUUUUGAGAAGGUGUUUAGAUCG | – | – | 35.3 | 25.9
CGUCAGUGAGGAUAUGGUAUCGUGUACAUGAGGAUCACCCAUGUUUCUUGGGACUAUAUACUAGAAGGCACUGACG | 16 | 35.3 | – | –
CGUCCUUAGUGAGGAUAUCAGAAAAUACGGAAAUGAGAAGGCACAUGAGGAUCACCCAUGUAAAUAACGGCCGGUCUUGGCAGC | 7.96 | 21.6 | – | –
CGUCUAUGCCAGAAGGCAUGUCAAAAGACAUGAGGAUCACCCAUGUAAAUGAGGAUAUGGCAUAGACGAAAAGUGCGAAAGCAC | – | – | 136 | 13.6
CGUGCGUAUGUGAGGAUAUGCUGGUCCUUGGAUCGGCAGAAGGCACAUGAGGAUCACCCAUGUGGUGUCGUACC | 187 | 35.9 | – | –
CGUGCGUAUGUGAGGAUAUGCUGGUCCUUGGAUCGGCAGAAGGUACAUGAGGAUCACCCAUGUGGUGUCGUUCU | 252 | 292 | – | –
CGUGGCCGAGGAUAUACGGACGUGUCGCCGGGUGUCGUGGGACAUGAGGAUCACCCAUGUAGAAGGUGGUUGUC | 53.5 | 39 | – | –
CGUGUAAACUCAGGAUAUCCUGCGAGCAACGGGUAUUGAGUCUUCACAUGAGGAUCACCCAUGUAGGAGAAGGGAGGUACAAAA | 72.6 | 187 | – | –
CGUGUUUAUGUGAGGAUAUUAUCAAGCUGAUUGUGUAAGAAGGCACAUGAGGAUCACCCAUGUGGCGAUUCCGC | 34.2 | 215 | – | –
CGUUAUGAUAAAGGAUAUAUAAUAGAUAUACAUGAGGAUCACCCAUGUUACAUGGAUUCAAAUUUAUAGAAGGUUAUCCUAUCG | 36 | 22.6 | – | –
CGUUCACAUGAGGAUCACCCAUGUCAGAUUUGGUCAGGAUAUGGUCUGCUUUCGCUAUUUCCAGAAGGGACUUUUG | – | – | 28.6 | 24.8
CGUUCGUGAGGAUAUUGUGGAAUUGACAUGAGGAUCACCCAUGUGGCCAUUGUCGACUCGCAAGAAGGCAUAGAUU | 54.2 | 189 | – | –
CGUUUAUUUAUGGGAUUAUAUUAUGAGGAUAUCAAUAUUUAUUACAUGAGGAUCACCCAUGUUAAUGAGAAGGCAUAAUUAACG | – | – | 9.53 | 6.3
CGUUUUUAUGUAGGAUAUGCUUGUGGUAAGAUAGCAGAAGGACAUGAGGAUCACCCAUGUUAAUGAUAGAGAUUUUAUGUGGCG | 37.8 | 61.4 | – | –
CUAAAUCAUGUAGGAUAUGCAUGGCGAAGCUACGCAGAAGGACAUGAGGAUCACCCAUGUCUCUCCGUCUGGGUACAGACGGAG | 18.9 | 120 | – | –
CUAAGUGCCGGAGGAUAUACAUGAGGAUCACCCAUGUCAGUCUGUUUACAUGUAGAAGGCCGGCGAACAAAGGACUUGCCAAGA | 48.1 | 298 | – | –
CUACAUGAGGAUCACCCAUGUGCACGCCAGAUCGGUGUGCGCAGAAGGGCCAUGGAGAAAGCCAGGCAGGAUAUGCAAAGGGCU | – | – | 353 | 162
CUACCGCGUGUGAGGAUAUUAUCACGUUACGGCGCUAAGAAGGUACAUGAGGAUCACCCAUGUCUCAACGGGUG | 447 | 546 | – | –
CUACCUUAUGAGAAGGCGAUUAUGAAACAUGAUCGAGGAUAUCAUGUAAACAUGAGGAUCACCCAUGUAUGGGUAUUAUGGUAA | – | – | 211 | 32.8
CUAGAAAGGACAGGAUAUCGGGAUCGAACACCCGACAUGAGGAUCACCCAUGUCGCAAAAGAUAGCGAGAAGGGUCGGACACAA | – | – | 45.8 | 14.1
CUAGCAACAUGAGGAUCACCCAUGUAGGAUAUCGCUAUUGUAAUCAUGAAACAUGAUUACAAUAGCGAGAAGGACAUAUGCUAG | 6.44 | 9.28 | – | –
CUAGUAUAUCAGGAUAUGAUUUUGUGUAGUUGGUCAGAAGGGAUGACAUGAGGAUCACCCAUGUUAAGGGAUGA | 94.2 | 108 | – | –
CUAUAGAUAUCAGGAUAUCUAUUUCCUACAUGAGGAUCACCCAUGUAGAUGAUCACCCAUGUAAAGGAGAAGGGAUAUCUAUAG | – | – | 361 | 169
CUAUGAGGAAUAGGAUAUUCGAUCAUGAGGAUAGAAGAAGGGUUACAUGAGGAUCACCCAUGUAUGCACAUGAGGAUCCCUUAG | 235 | 226 | – | –
CUAUUGGUAACAGGAUAUAUGAGUCCUACAUGAGGAUCACCCAUGUAGGUGAUCAAACAUGAUUAGUAGAAGGGUUACCAAUAG | – | – | 40.9 | 8.8
CUCCUCCCGAAGGAUAUCCACGCCAACUUCGUAGGAGAAGGUCGGACAUGAGGAUCACCCAUGUGGCCAUGGUU | 18.5 | 40.3 | – | –
CUCGAGUGAGGAUAUAUACUUCCAUCAUUUGAGAGAGAAGUAUAGAAGGCACAUGAGGAUCACCCAUGUAUAAA | 47.5 | 69.7 | – | –
